Measured values taken from ChEMBL document CHEMBL5724801, “EUbOPEN Chemogenomics Library - Multiplex” (2024).
Where “and” joins values, the source holds several entries; their conditions need not be identical. Equal values may be shown once.

Test system: U2OS
Assay: Multiplex assay against U2OS
Assay type: toxicity, cell-based
Conditions: human
In short: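 Tubulin, mitochondrial-mass and membrane-permeability phenotypes are per cents of healthy-nucleus cells. Cells were gated by CellPathfinder machine learning into Hoechst high-intensity objects or normal cells, normal cells into healthy, pyknosed or fragmented nuclei, and pyknosed cells into mitotic or apoptotic. Before that, live cells stained at seeding with Hoechst33342, BioTracker Green Microtubule Cytoskeleton Dye, MitoTracker Red and Annexin V Alexa Fluor 680 were imaged on a CQ1 microscope at 37°C and 5% CO2 after compound addition.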

[1] = 12 h, 1 µM, compound concentration 1 uM
[2] = 12 h, 10 µM, compound concentration 10 uM
[3] = 24 h, 1 µM, compound concentration 1 uM
[4] = 24 h, 10 µM, compound concentration 10 uM
[5] = 48 h, 1 µM, compound concentration 1 uM
[6] = 48 h, 10 µM, compound concentration 10 uM

## COc1ccc(CC(=O)NC(N/C(=N/C#N)Nc2cccc3ncccc23)C(C)(C)C)cc1OC (configuration not stated)
[1]
  Population Apoptotic (%): 40.91% and 47.06%
  Population Fragmented Nuclei (%): 2.4% and 0.62%
  Population Healthy Nuclei (%): 91.73% and 88.89%
  Population Hoechst High Intensity Objects (%): 0%
  Population Membrane Permeable-Phenotype (%): 1.16% and 5.56%
  Population Mitochondria Different-Phenotype (%): 0.87% and 4.86%
  Population Mitotic Cells (%): 59.09% and 52.94%
  Population Normal (%): 100%
  Population Pyknosed Nuclei (%): 5.87% and 10.49%
  Population Tubulin-Different-Phenotype (%): 0.87% and 0.69%
  Total Cell Count: 375 and 162
[2]
  Population Apoptotic (%): 51.35% and 40%
  Population Fragmented Nuclei (%): 1.67% and 2.27%
  Population Healthy Nuclei (%): 88.02% and 82.58%
  Population Hoechst High Intensity Objects (%): 0%
  Population Membrane Permeable-Phenotype (%): 1.27% and 3.67%
  Population Mitochondria Different-Phenotype (%): 0.63% and 8.26%
  Population Mitotic Cells (%): 48.65% and 60%
  Population Normal (%): 100%
  Population Pyknosed Nuclei (%): 10.31% and 15.15%
  Population Tubulin-Different-Phenotype (%): 1.58% and 0.92%
  Total Cell Count: 359 and 132
[3]
  Population Apoptotic (%): 33.33% and 61.54%
  Population Fragmented Nuclei (%): 1.96% and 2.31%
  Population Healthy Nuclei (%): 85.66% and 85.65%
  Population Hoechst High Intensity Objects (%): 0%
  Population Membrane Permeable-Phenotype (%): 1.15% and 3.78%
  Population Mitochondria Different-Phenotype (%): 0.46% and 6.49%
  Population Mitotic Cells (%): 66.67% and 38.46%
  Population Normal (%): 100%
  Population Pyknosed Nuclei (%): 12.38% and 12.04%
  Population Tubulin-Different-Phenotype (%): 0.92% and 0%
  Total Cell Count: 509 and 216
[4]
  Population Apoptotic (%): 35.56% and 50%
  Population Fragmented Nuclei (%): 1.44% and 1.79%
  Population Healthy Nuclei (%): 89.32% and 87.5%
  Population Hoechst High Intensity Objects (%): 0%
  Population Membrane Permeable-Phenotype (%): 1.61% and 2.04%
  Population Mitochondria Different-Phenotype (%): 0.46% and 4.08%
  Population Mitotic Cells (%): 64.44% and 50%
  Population Normal (%): 100%
  Population Pyknosed Nuclei (%): 9.24% and 10.71%
  Population Tubulin-Different-Phenotype (%): 2.07% and 0.68%
  Total Cell Count: 487 and 168
[5]
  Population Apoptotic (%): 60.47% and 47.73%
  Population Fragmented Nuclei (%): 1.92% and 2.62%
  Population Healthy Nuclei (%): 88.91% and 85.86%
  Population Hoechst High Intensity Objects (%): 0%
  Population Membrane Permeable-Phenotype (%): 0.36% and 2.13%
  Population Mitochondria Different-Phenotype (%): 0.36% and 2.74%
  Population Mitotic Cells (%): 39.53% and 52.27%
  Population Normal (%): 100%
  Population Pyknosed Nuclei (%): 9.17% and 11.52%
  Population Tubulin-Different-Phenotype (%): 0.96% and 0.61%
  Total Cell Count: 938 and 382
[6]
  Population Apoptotic (%): 53.62% and 57.5%
  Population Fragmented Nuclei (%): 3.32% and 2.81%
  Population Healthy Nuclei (%): 89.53% and 83.16%
  Population Hoechst High Intensity Objects (%): 0%
  Population Membrane Permeable-Phenotype (%): 0.93% and 3.38%
  Population Mitochondria Different-Phenotype (%): 0.35% and 2.53%
  Population Mitotic Cells (%): 46.38% and 42.5%
  Population Normal (%): 100%
  Population Pyknosed Nuclei (%): 7.15% and 14.04%
  Population Tubulin-Different-Phenotype (%): 1.62% and 0.84%

## N#Cc1c(Oc2cccc(OS(=O)(=O)CCCC(F)(F)F)c2)cccc1C(F)(F)F
[1]
  Population Apoptotic (%): 77% and 81%
  Population Fragmented Nuclei (%): 27% and 12%
  Population Healthy Nuclei (%): 61% and 76%
  Population Hoechst High Intensity Objects (%): 3% and 0%
  Population Membrane Permeable-Phenotype (%): 4% and 7%
  Population Mitochondria Different-Phenotype (%): 2% and 7%
  Population Mitotic Cells (%): 22% and 18%
  Population Normal (%): 96% and 99%
  Population Pyknosed Nuclei (%): 10%
  Population Tubulin-Different-Phenotype (%): 0% and 8%
  Total Cell Count: 220 and 109
[2]
  Population Apoptotic (%): 78% and 90%
  Population Fragmented Nuclei (%): 27% and 14%
  Population Healthy Nuclei (%): 63% and 75%
  Population Hoechst High Intensity Objects (%): 3% and 0%
  Population Membrane Permeable-Phenotype (%): 11% and 21%
  Population Mitochondria Different-Phenotype (%): 8% and 4%
  Population Mitotic Cells (%): 21% and 9%
  Population Normal (%): 96% and 99%
  Population Pyknosed Nuclei (%): 8% and 9%
  Population Tubulin-Different-Phenotype (%): 7%
  Total Cell Count: 222 and 112
[3]
  Population Apoptotic (%): 75% and 90%
  Population Fragmented Nuclei (%): 25% and 12%
  Population Healthy Nuclei (%): 61% and 79%
  Population Hoechst High Intensity Objects (%): 2% and 1%
  Population Membrane Permeable-Phenotype (%): 4% and 11%
  Population Mitochondria Different-Phenotype (%): 2% and 3%
  Population Mitotic Cells (%): 24% and 10%
  Population Normal (%): 97% and 98%
  Population Pyknosed Nuclei (%): 12% and 7%
  Population Tubulin-Different-Phenotype (%): 3% and 7%
  Total Cell Count: 263 and 130
[4]
  Population Apoptotic (%): 66%
  Population Fragmented Nuclei (%): 26% and 9%
  Population Healthy Nuclei (%): 66% and 83%
  Population Hoechst High Intensity Objects (%): 6% and 3%
  Population Membrane Permeable-Phenotype (%): 10% and 11%
  Population Mitochondria Different-Phenotype (%): 8% and 0%
  Population Mitotic Cells (%): 33%
  Population Normal (%): 93% and 96%
  Population Pyknosed Nuclei (%): 7%
  Population Tubulin-Different-Phenotype (%): 5% and 7%
  Total Cell Count: 252 and 130
[5]
  Population Apoptotic (%): 87% and 100%
  Population Fragmented Nuclei (%): 17% and 16%
  Population Healthy Nuclei (%): 70% and 73%
  Population Hoechst High Intensity Objects (%): 3% and 2%
  Population Membrane Permeable-Phenotype (%): 4% and 9%
  Population Mitochondria Different-Phenotype (%): 0% and 4%
  Population Mitotic Cells (%): 12% and 0%
  Population Normal (%): 96% and 97%
  Population Pyknosed Nuclei (%): 11% and 9%
  Population Tubulin-Different-Phenotype (%): 3% and 7%
  Total Cell Count: 361 and 195
[6]
  Population Apoptotic (%): 91% and 100%
  Population Fragmented Nuclei (%): 23% and 11%
  Population Healthy Nuclei (%): 64% and 77%
  Population Hoechst High Intensity Objects (%): 4% and 3%
  Population Membrane Permeable-Phenotype (%): 10% and 13%
  Population Mitochondria Different-Phenotype (%): 6% and 4%
  Population Mitotic Cells (%): 8% and 0%
  Population Normal (%): 95% and 96%
  Population Pyknosed Nuclei (%): 11% and 10%
  Population Tubulin-Different-Phenotype (%): 6% and 7%
  Total Cell Count: 328 and 184

## CC(C)(c1ccc(O)cc1)c1ccc(O)cc1 [BISPHENOL A]
[1]
  Population Apoptotic (%): 38.24% and 39.39%
  Population Fragmented Nuclei (%): 2.9% and 4.3%
  Population Healthy Nuclei (%): 88.13% and 77.96%
  Population Hoechst High Intensity Objects (%): 0%
  Population Membrane Permeable-Phenotype (%): 0.3% and 2.76%
  Population Mitochondria Different-Phenotype (%): 0.3% and 6.21%
  Population Mitotic Cells (%): 61.76% and 60.61%
  Population Normal (%): 100%
  Population Pyknosed Nuclei (%): 8.97% and 17.74%
  Population Tubulin-Different-Phenotype (%): 0.9% and 0.69%
  Total Cell Count: 379 and 186
[2]
  Population Apoptotic (%): 50% and 47.62%
  Population Fragmented Nuclei (%): 2.17% and 6.45%
  Population Healthy Nuclei (%): 87.31% and 80%
  Population Hoechst High Intensity Objects (%): 0%
  Population Membrane Permeable-Phenotype (%): 0.71% and 4.03%
  Population Mitochondria Different-Phenotype (%): 0.35% and 6.45%
  Population Mitotic Cells (%): 50% and 52.38%
  Population Normal (%): 100%
  Population Pyknosed Nuclei (%): 10.53% and 13.55%
  Population Tubulin-Different-Phenotype (%): 1.42% and 0%
  Total Cell Count: 323 and 155
[3]
  Population Apoptotic (%): 49.02% and 57.14%
  Population Fragmented Nuclei (%): 2% and 2.2%
  Population Healthy Nuclei (%): 87.82% and 85.46%
  Population Hoechst High Intensity Objects (%): 0%
  Population Membrane Permeable-Phenotype (%): 1.59% and 3.61%
  Population Mitochondria Different-Phenotype (%): 0% and 5.67%
  Population Mitotic Cells (%): 50.98% and 42.86%
  Population Normal (%): 100%
  Population Pyknosed Nuclei (%): 10.18% and 12.33%
  Population Tubulin-Different-Phenotype (%): 0.68% and 0%
  Total Cell Count: 501 and 227
[4]
  Population Apoptotic (%): 38.3% and 22.58%
  Population Fragmented Nuclei (%): 2.34% and 3.03%
  Population Healthy Nuclei (%): 86.68% and 81.31%
  Population Hoechst High Intensity Objects (%): 0%
  Population Membrane Permeable-Phenotype (%): 0.54% and 5.59%
  Population Mitochondria Different-Phenotype (%): 0.81% and 6.21%
  Population Mitotic Cells (%): 61.7% and 77.42%
  Population Normal (%): 100%
  Population Pyknosed Nuclei (%): 10.98% and 15.66%
  Population Tubulin-Different-Phenotype (%): 0.54% and 0.62%
  Total Cell Count: 428 and 198
[5]
  Population Apoptotic (%): 38.64% and 58.54%
  Population Fragmented Nuclei (%): 3.22% and 4.97%
  Population Healthy Nuclei (%): 87.66% and 84.29%
  Population Hoechst High Intensity Objects (%): 0%
  Population Membrane Permeable-Phenotype (%): 0.36% and 2.17%
  Population Mitochondria Different-Phenotype (%): 0.24% and 4.66%
  Population Mitotic Cells (%): 61.36% and 41.46%
  Population Normal (%): 100%
  Population Pyknosed Nuclei (%): 9.13% and 10.73%
  Population Tubulin-Different-Phenotype (%): 0.47% and 0%
  Total Cell Count: 964 and 382
[6]
  Population Apoptotic (%): 36.49% and 60%
  Population Fragmented Nuclei (%): 2.4% and 2.31%
  Population Healthy Nuclei (%): 88.73% and 86.13%
  Population Hoechst High Intensity Objects (%): 0%
  Population Membrane Permeable-Phenotype (%): 1.22% and 3.02%
  Population Mitochondria Different-Phenotype (%): 0.27% and 2.68%
  Population Mitotic Cells (%): 63.51% and 40%
  Population Normal (%): 100%
  Population Pyknosed Nuclei (%): 8.87% and 11.56%
  Population Tubulin-Different-Phenotype (%): 0.68% and 1.34%
  Total Cell Count: 834 and 346
